# Measured values reported in ChEMBL document CHEMBL4118112, “Synthesis and Evaluation of the First Fluorescent Antagonists of the Human P2Y2 Receptor Based on AR-C118925” (J Med Chem, 2018).
# Activity calls are given as the source filed them. No cut-off for these calls is given here.
# Experiments:
# P2Y purinoceptor 2 [1] = target: T1, P2Y purinoceptor 2 (Homo sapiens, UniProt P41231); assay: Antagonist activity at human P2Y2R expressed in human 1321N1 cells assessed as inhibition of UTPgammaS-activated calcium-mobilization at 10 uM preincubated for 45 mins measured every 1.52 secs for 200 secs after the addition of UTPgammaS at 15 secs by fluo-4AM-based fluorescence assay relative to UTPgammaS; format: functional, cell-based
# T1 sequence (P41231 whole entry): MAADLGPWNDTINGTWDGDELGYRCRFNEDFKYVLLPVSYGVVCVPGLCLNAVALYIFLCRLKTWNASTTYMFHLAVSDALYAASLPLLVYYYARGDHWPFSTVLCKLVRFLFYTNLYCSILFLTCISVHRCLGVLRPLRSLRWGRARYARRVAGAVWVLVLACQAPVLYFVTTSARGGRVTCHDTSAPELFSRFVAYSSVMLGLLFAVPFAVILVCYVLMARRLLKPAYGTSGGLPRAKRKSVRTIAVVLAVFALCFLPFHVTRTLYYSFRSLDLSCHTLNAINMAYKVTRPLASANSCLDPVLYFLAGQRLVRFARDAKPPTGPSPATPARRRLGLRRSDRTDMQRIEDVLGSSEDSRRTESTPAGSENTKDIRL
# In short: (§1)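 hP2Y2R in 1321N1 astrocytoma cells. Calcium mobilization was driven by UTPγS. Single-concentration lines: compound at 10 µM, inhibition scored against the 0.1 µM UTPγS response (n=3). For the pKb line, the UTPγS concentration-response curve was run with a single antagonist concentration added, and pKb was calculated from the curve shift with the Gaddum equation.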
# P2Y purinoceptor 2 [2] = target: T1, P2Y purinoceptor 2; assay: Displacement of (E)-2-((5-(7-Chloro-2-((3-((2-(6-(3-(5,5-difluoro-7,9-dimethyl-5H-5-lambda4,6-lambda4-dipyrrolo[1,2-c:2,1-f ][1,3,2]diazaborinin-3-yl)-propanamido)hexanamido)ethyl)amino)-3-oxopropyl)amino)-4Hbenzo[5,6]cyclohepta[1,2-d]thiazol-4-yl)-2-oxo-4-thioxo-3,4-dihydropyrimidin-1(2H)-yl)methyl)-N-(1H-tetrazol-5-yl)thiazole-4-carboxamide from human N-terminal NLuc-tagged P2Y2R expressed in human 1321N1 cells incubated for 1 hr by furimazine-based NanoBRET assay; format: cell-based
# In short: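 Competition binding in 1321N1 cells expressing N-terminal NanoLuc-hP2Y2R. The fluorescent tracer was used at 1 µM (or the bodipy A tracer at 100 nM) against increasing concentrations of unlabeled ligand. After furimazine addition the BRET signal was read and pKi estimated; mean ± SEM of separate experiments.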
# P2Y purinoceptor 2 [3] = target: T1, P2Y purinoceptor 2; assay: Antagonist activity at human P2Y2R expressed in human 1321N1 cells assessed as inhibition of UTPgammaS-activated calcium-mobilization preincubated for 45 mins measured every 1.52 secs for 200 secs after the addition of UTPgammaS at 15 secs by fluo-4AM-based fluorescence assay; format: functional, cell-based; in short: as §1
# P2Y purinoceptor 2 [4] = target: T1, P2Y purinoceptor 2; assay: Binding affinity to recombinant human N-terminal NLuc-tagged P2Y2R expressed in human 1321N1 cells incubated for 1 hr in presence of AR-C118925 by furimazine-based NanoBRET assay; format: cell-based
# In short: (§2)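 N-terminally NanoLuc-tagged hP2Y2R was stably expressed in 1321N1 cells. Cells were treated with increasing concentrations of fluorescent conjugate, or a fixed 10 µM for screening, with or without 10 µM AR-C118925 to define nonspecific binding. Furimazine substrate was then added and the BRET signal read. pKd came from saturation binding curves; mean ± SEM of separate experiments.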
# P2Y purinoceptor 2 [5] = target: T1, P2Y purinoceptor 2; assay: Binding affinity to recombinant human N-terminal NLuc-tagged P2Y2R expressed in human 1321N1 cells at 10 uM incubated for 1 hr in presence of AR-C118925 by furimazine-based NanoBRET assay; format: cell-based; in short: as §2
# [6] = Drug uptake in human 1321N1 cells assessed as intracellular fluorescence at 100 nM after 30 mins by confocal microscopy; format: ADME, cell-based; details: 0.5 h, 0.1 µM
# In short: (§3)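 1321N1 astrocytoma cells expressing untagged hP2Y2R were given 100 nM fluorescent ligand and incubated 30 min at 37°C, with or without 10 µM AR-C118925 (1). Single equatorial confocal images were then taken with the fluorescent ligand and/or antagonist still present. Membrane and intracellular fluorescence were examined; images are representative of 4 experiments.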
# P2Y purinoceptor 2 [7] = target: T1, P2Y purinoceptor 2; assay: Binding affinity to human P2Y2R expressed in human 1321N1 cells assessed as localized membrane fluorescence at 100 nM after 30 mins by confocal microscopy; format: cell-based; in short: as §3
# P2Y purinoceptor 2 [8] = target: T1, P2Y purinoceptor 2; assay: Antagonist activity at human P2Y2R expressed in human 1321N1 cells assessed as inhibition of UTPgammaS-activated calcium-mobilization at 10 uM preincubated for 45 mins measured every 1.52 secs for 200 secs after the addition of UTPgammaS at 15 secs by fluo-4AM-based fluorescence assay; format: functional, cell-based; in short: as §1
# P2Y purinoceptor 2 [9] = target: T1, P2Y purinoceptor 2; assay: Binding affinity to human P2Y2R expressed in human 1321N1 cells assessed as localized membrane fluorescence at 100 nM after 30 mins in presence of AR-C118925 by confocal microscopy; format: cell-based; in short: as §3
smiles,measurement,setting,value
Cn1cc(C2c3ccc(Cl)cc3C=Cc3sc(-c4ccccc4)nc32)c(=S)[nH]c1=O (configuration not stated),inhibition,P2Y purinoceptor 2 [1],< 50%
Cc1cc(C)n2c1C=C1C=CC(CCC(=O)NCCCCCC(=O)NCCNC(=O)CCNc3nc4c(s3)C=Cc3cc(Cl)ccc3C4c3cn(C)c(=O)[nH]c3=S)=[N+]1[B-]2(F)F (configuration not stated),Ki,P2Y purinoceptor 2 [2],398 nM
same,inhibition,P2Y purinoceptor 2 [2],Dose-dependent effect
same,pKb,P2Y purinoceptor 2 [3],6.3
same,Kd,P2Y purinoceptor 2 [4],2140 nM
same,Activity,P2Y purinoceptor 2 [5],Active
Cc1nc2c(s1)C=Cc1cc(Cl)ccc1C2c1cn(Cc2nc(C(=O)Nc3nnn[nH]3)cs2)c(=O)[nH]c1=S (configuration not stated),pKb,P2Y purinoceptor 2 [3],6.48
Cn1cc(C2c3ccc(Cl)cc3C=Cc3sc(Nc4ccccc4)nc32)c(=S)[nH]c1=O (configuration not stated),inhibition,P2Y purinoceptor 2 [1],< 50%
Cc1ccc2c(c1)C=Cc1cc(C)ccc1C2c1cn(Cc2cc(C(=O)NCCOCCOCCNC(=O)COc3ccc(/C=C/C4=[N+]5C(=Cc6ccc(-c7cccs7)n6[B-]5(F)F)C=C4)cc3)cc(C(=O)Nc3nnn[nH]3)c2)c(=O)[nH]c1=S,Kd,P2Y purinoceptor 2 [4],759 nM
CCOCCNc1nc2c(s1)C=Cc1cc(Cl)ccc1[C@H]2c1cn(C)c(=O)[nH]c1=S,inhibition,P2Y purinoceptor 2 [2],Dose-dependent effect
same,pKb,P2Y purinoceptor 2 [3],6.74 to 6.78
Cn1cc(C2c3ccc(Cl)cc3C=Cc3sc(NCCOc4ccccc4)nc32)c(=S)[nH]c1=O (configuration not stated),inhibition,P2Y purinoceptor 2 [1],< 50%
CCOCCNc1nc2c(s1)C=Cc1cc(Cl)ccc1C2c1cn(C)c(=O)[nH]c1=S (racemic),pKb,P2Y purinoceptor 2 [3],6.73
CN1CCN(c2nc3c(s2)C=Cc2cc(Cl)ccc2C3c2cn(C)c(=O)[nH]c2=S)CC1 (configuration not stated),inhibition,P2Y purinoceptor 2 [1],< 50%
Cc1cc(C)n2c1C=C1C=CC(CCC(=O)NCCCCCC(=O)NCCOCCOCCNC(=O)CCNc3nc4c(s3)C=Cc3cc(Cl)ccc3C4c3cn(C)c(=O)[nH]c3=S)=[N+]1[B-]2(F)F (configuration not stated),Kd,P2Y purinoceptor 2 [4],4170 nM
same,Activity,P2Y purinoceptor 2 [5],Active
Cn1cc(C2c3ccc(Cl)cc3C=Cc3sc(NCCc4ccccc4)nc32)c(=S)[nH]c1=O (configuration not stated),inhibition,P2Y purinoceptor 2 [1],< 50%
Cc1cc(C)n2c1C=C1C=CC(CCC(=O)NCCNC(=O)CCNc3nc4c(s3)C=Cc3cc(Cl)ccc3C4c3cn(C)c(=O)[nH]c3=S)=[N+]1[B-]2(F)F (configuration not stated),Kd,P2Y purinoceptor 2 [4],12300 nM
same,Activity,P2Y purinoceptor 2 [5],Active
Cn1cc(C2c3ccc(Cl)cc3C=Cc3sc(N4CCCCC4)nc32)c(=S)[nH]c1=O (configuration not stated),inhibition,P2Y purinoceptor 2 [1],< 50%
CC(C)OCCNc1nc2c(s1)C=Cc1cc(Cl)ccc1C2c1cn(C)c(=O)[nH]c1=S (configuration not stated),pKb,P2Y purinoceptor 2 [3],6.49
O=C(CCNc1nc2c(s1)C=Cc1cc(Cl)ccc1C2c1cn(Cc2nc(C(=O)Nc3nnn[nH]3)cs2)c(=O)[nH]c1=S)NCCNC(=O)COc1ccc(/C=C/C2=[N+]3C(=Cc4ccc(-c5cccs5)n4[B-]3(F)F)C=C2)cc1 (configuration not stated),Kd,P2Y purinoceptor 2 [4],891 nM
Cc1ccc2c(c1)C=Cc1cc(C)ccc1C2c1cn(C)c(=O)[nH]c1=S,inhibition,P2Y purinoceptor 2 [1],< 50%
COCCNc1nc2c(s1)C=Cc1cc(Cl)ccc1C2c1cn(C)c(=O)[nH]c1=S (stereo in doubt; 20),pKb,P2Y purinoceptor 2 [3],6.63
Cn1cc(C2c3ccc(Cl)cc3C=Cc3sc(N4CCOCC4)nc32)c(=S)[nH]c1=O (configuration not stated),inhibition,P2Y purinoceptor 2 [1],< 50%
O=C(CCCCCNC(=O)COc1ccc(/C=C/C2=[N+]3C(=Cc4ccc(-c5cccs5)n4[B-]3(F)F)C=C2)cc1)NCCNC(=O)CCNc1nc2c(s1)C=Cc1cc(Cl)ccc1C2c1cn(Cc2nc(C(=O)Nc3nnn[nH]3)cs2)c(=O)[nH]c1=S (configuration not stated),Drug uptake,[6],Not Active
same,Activity,P2Y purinoceptor 2 [7],Active
same,Kd,P2Y purinoceptor 2 [4],129 nM
same,pKb,P2Y purinoceptor 2 [8],5.69
same,Activity,P2Y purinoceptor 2 [9],inactive
Cn1cc(C2c3ccc(Cl)cc3C=Cc3sc(NCc4ccccc4)nc32)c(=S)[nH]c1=O (configuration not stated),inhibition,P2Y purinoceptor 2 [1],< 50%
Cc1ccc2c(c1)C=Cc1cc(C)ccc1C2c1cn(Cc2cc(C(=O)NCCNC(=O)COc3ccc(/C=C/C4=[N+]5C(=Cc6ccc(-c7cccs7)n6[B-]5(F)F)C=C4)cc3)cc(C(=O)Nc3nnn[nH]3)c2)c(=O)[nH]c1=S,Kd,P2Y purinoceptor 2 [4],2750 nM
Cc1ccc2c(c1)C=Cc1cc(C)ccc1C2c1cn(Cc2ccc(C(=O)Nc3nnn[nH]3)o2)c(=O)[nH]c1=S,inhibition,P2Y purinoceptor 2 [2],Dose-dependent effect
COCCNc1nc2c(s1)C=Cc1cc(Cl)ccc1C2c1cn(C)c(=O)[nH]c1=S (racemic),pKb,P2Y purinoceptor 2 [3],6.6
O=c1ccn([C@@H]2O[C@H](COP(=O)(O)OP(=O)(O)OP(=O)(O)S)[C@@H](O)[C@H]2O)c(=O)[nH]1 (some centres not stated),Ki,P2Y purinoceptor 2 [2],3470 nM
same,inhibition,P2Y purinoceptor 2 [2],Dose-dependent effect
Cc1cc(C)n2c1C=C1C=CC(CCC(=O)NCCNC(=O)CCNc3nc4c(s3)C=Cc3cc(Cl)ccc3C4c3cn(Cc4nc(C(=O)Nc5nnn[nH]5)cs4)c(=O)[nH]c3=S)=[N+]1[B-]2(F)F (configuration not stated),Kd,P2Y purinoceptor 2 [4],89.1 nM
COCCNc1nc2c(s1)C=Cc1cc(Cl)ccc1C2c1cn(C)c(=O)[nH]c1=S (stereo in doubt; 21),pKb,P2Y purinoceptor 2 [3],5.82
Cc1ccc2c(c1)C=Cc1cc(C)ccc1C2c1cn(Cc2nc(C(=O)O)cs2)c(=O)[nH]c1=S,pKb,P2Y purinoceptor 2 [3],6.43
Cc1ccc2c(c1)C=Cc1cc(C)ccc1C2c1cn(Cc2nc(C(=O)Nc3nnn[nH]3)cs2)c(=O)[nH]c1=S,Ki,P2Y purinoceptor 2 [2],129 nM
same,inhibition,P2Y purinoceptor 2 [2],Dose-dependent effect
same,pKb,P2Y purinoceptor 2 [3],7.11
Cn1cc(C2c3ccc(Cl)cc3C=Cc3sc(N)nc32)c(=S)[nH]c1=O (configuration not stated),pKb,P2Y purinoceptor 2 [3],6.56
CCOCCNc1nc2c(s1)C=Cc1cc(Cl)ccc1[C@@H]2c1cn(C)c(=O)[nH]c1=S,inhibition,P2Y purinoceptor 2 [2],Dose-dependent effect
same,pKb,P2Y purinoceptor 2 [3],< 5
same,inhibition,P2Y purinoceptor 2 [1],< 50%
Cc1nc2c(s1)C=Cc1cc(Cl)ccc1C2c1cn(C)c(=O)[nH]c1=S (configuration not stated),Ki,P2Y purinoceptor 2 [2],1550 nM
same,inhibition,P2Y purinoceptor 2 [2],Dose-dependent effect
same,pKb,P2Y purinoceptor 2 [3],5.99
O=c1[nH]c(=S)c(C2c3ccccc3CCc3ccccc32)cn1[C@@H]1O[C@H](COP(=O)(O)OP(=O)(O)C(Cl)(Cl)P(=O)(O)O)[C@@H](O)[C@H]1O,Ki,P2Y purinoceptor 2 [2],83.2 nM
same,inhibition,P2Y purinoceptor 2 [2],Dose-dependent effect
same,pKb,P2Y purinoceptor 2 [3],6.59
